Assay results collected from several papers.
Target: Myosin-IIIa (MYO3A, Homo sapiens, UniProt Q8NEV4)

Structure (SMILES)	test	setting	remaining binding [%]
Cc1cnn2ncc(-c3ccnc(N(C)C)n3)c2c1	binding	1 µM	100
O=C(NS(=O)(=O)c1ccc(NCC2CCOCC2)c([N+](=O)[O-])c1)c1ccc(N2CCN(Cc3ccc(C(F)(F)F)cc3-c3ccc(Cl)cc3)CC2)cc1Oc1cnc2[nH]ccc2c1	cell-free assay, competition with immobilised ligand	1 µM	85
FC(F)(F)Oc1cccc(-c2cnc3ccc(-c4ccncc4)nn23)c1	cell-free assay, competition with immobilised ligand	5 µM	82
Cc1c(NC(=O)c2cc(C(N)=O)nc3cc(F)ccc23)c(C(F)(F)F)nn1Cc1ccc(C#N)cc1	binding, competition with immobilised ligand	1 µM	91
C[C@@H](c1ccc(-n2cnc3c(N)ncnc32)cc1)N1CCc2nn(C)c(Cc3ccccc3)c2C1=O	binding, competition with immobilised ligand	0.1 µM	97
COc1ccnn2ncc(-c3ccnc(N(C)C)n3)c12	binding	1 µM	96
Nc1ncc2c(n1)-c1c([nH]c3ccc(C#CC4CC4)cc13)CCCC2	binding, competition with immobilised ligand	1 µM	91
CN(C(=O)c1ccccc1)c1cc(N(C)c2ccc3c(c2)CCc2ccc(C(=O)NCCN4CCOCC4)cc2C3=O)ccc1F	cell-free assay, competition with immobilised ligand	1 µM	91
Cc1cnc(Nc2ccc(C(=O)N3CCC(N4CCCC4)CC3)cc2)nc1-c1cc2ccccc2s1	binding, competition with immobilised ligand	1 µM	85
O=C(Nc1c[nH]nc1C(=O)NC1CCNCC1)c1cc(F)cc(F)c1	binding, competition with immobilised ligand	1 µM	94
O=C(NCCCN1CCOCC1)c1ccc(Nc2ncc(Cl)c(-c3ccc(Cl)s3)n2)cc1	binding, competition with immobilised ligand	1 µM	95
CN(C)c1nccc(-c2cnc3ncccn23)n1	binding	1 µM	90
c1ccc(N2CCN(Cc3nc4ccccc4[nH]3)CC2)nc1	binding, competition with immobilised ligand	1 µM	100
N[C@@H]1CCN(c2nccc(-c3cnn4ncccc34)n2)C1	binding	1 µM	100
CCN1CCN(Cc2ccc(C(=O)Nc3ccc(C)c(Oc4ccc5c(c4)CC(=O)N5)c3)cc2C(F)(F)F)CC1	binding, competition with immobilised ligand	1 µM	100
CN(C)c1ncc(F)c(-c2cnn3ncccc23)n1	binding	1 µM	100
O=C(c1ccc(Nc2nccc(-c3cc4ccccc4s3)n2)cc1)N1CCC(N2CCCC2)CC1	binding, competition with immobilised ligand	1 µM	100
CCCCN(CCCC)C(=O)CN1C[C@@H](c2cc(OC)c3c(c2)OCO3)[C@H](C(=O)O)[C@H]1CC(C)(C)CCC	cell-free assay, competition with immobilised ligand	1 µM	100
CNC(=O)[C@@H]1CC[C@@H](n2c(-c3ccc4cnccc4c3)nc3ccc(C(=O)NCc4cccc(C(N)=O)c4)cc32)C1	binding, competition with immobilised ligand	1 µM	100
c1cnn2ncc(-c3ccnc(N4CCC45COC5)n3)c2c1	binding	1 µM	55
CCC(=O)N[C@H]1CC[C@@H](C(=O)N(C)c2ccc(-c3nc4ccccc4o3)cc2)C1	cell-free assay, competition with immobilised ligand	1 µM	100
